# Screens: PubChem BioAssay, several laboratories
# Sampled rows, rich in hits. Any-hit rate of the full collection: about 2.8%.
# Yeast lifespan up: compounds extending yeast replicative lifespan, primary screen, S. cerevisiae, OD615. inhibition of the nicotinamide effect, % at 10 µM. actives 0.68% (n = 130,000). AID 775, 2007. S. cerevisiae growth with nicotinamide; deaD strain in restrictive glucose medium;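 active = inhibition above a set limit, placed 3 SD over the median of all compounds, cut at about 26% in these data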
#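 Material: Modified budding yeast, DeaD strain | Medium: Restrictive glucose medium | Probe or stimulus: 1.5 mM nicotinamide | Dosing: Single dose 10 µM compound, 0.25% DMSO | Times: 48 h at 30 °C | Technique: OD615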
# TNAP inh noacc: human TNAP enzyme inhibitors, primary screen, biochemical, luminescent, no phosphate acceptor, uHTS. AID 1012, 2008. Alkaline phosphatase, tissue-nonspecific isozyme (Homo sapiens), P05186. actives 0.26% (n = 200,000). purified TNAP, CDP-star luminescence, 30 min. inhibition, % at 20 µM;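 active = tissue-nonspecific alkaline phosphatase inhibition above about 50% at 20 µM in the single-dose screen, limit read from the data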
# Target sequence (P05186 whole entry, looked up): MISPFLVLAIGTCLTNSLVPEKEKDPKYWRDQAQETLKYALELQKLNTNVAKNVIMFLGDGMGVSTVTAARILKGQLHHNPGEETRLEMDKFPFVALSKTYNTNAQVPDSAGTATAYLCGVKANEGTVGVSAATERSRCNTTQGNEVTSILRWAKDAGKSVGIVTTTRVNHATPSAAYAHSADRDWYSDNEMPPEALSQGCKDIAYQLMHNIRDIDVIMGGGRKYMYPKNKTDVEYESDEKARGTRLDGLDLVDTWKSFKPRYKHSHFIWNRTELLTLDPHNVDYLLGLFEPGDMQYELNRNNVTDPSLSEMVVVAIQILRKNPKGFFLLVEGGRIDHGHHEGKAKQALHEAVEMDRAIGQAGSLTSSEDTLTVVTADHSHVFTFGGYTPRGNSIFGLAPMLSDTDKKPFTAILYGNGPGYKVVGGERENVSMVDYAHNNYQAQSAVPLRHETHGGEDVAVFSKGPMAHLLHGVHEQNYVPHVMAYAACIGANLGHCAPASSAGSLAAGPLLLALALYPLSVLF
# Yeast growth inh: growth inhibitors of yeast BB579 in restrictive medium, primary screen, yeast lifespan-shortening project, S. cerevisiae. OD615, 48 h. inhibition, % at 10 µM. actives 0.51% (n = 140,000);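 active = inhibition above a set limit, 3 SD over the mean compound inhibition, cut at about 44% in these data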
#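 Detection: OD615 turbidity measurement; Material: Saccharomyces cerevisiae DeaD strain BB579, replicative lifespan model yeast; Timing: 48 h exposure, 30 °C; Doses: single 10 µM dose; Medium: CSMM-D restrictive synthetic medium containing dextrose (glucose); Controls: amphotericin B at 10 µg/mL as positive control.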
# TNAP inh hiacc: human TNAP enzyme inhibitors, primary screen, biochemical, luminescent, high phosphate acceptor level, uHTS | inhibition, % at 20 µM | actives 0.03% (n = 200,000) | Alkaline phosphatase, tissue-nonspecific isozyme (Homo sapiens), P05186 | purified TNAP, CDP-star luminescence, 1 M DEA;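 active = over 50% inhibition of tissue-nonspecific alkaline phosphatase at 20 µM in the single-dose screen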
# RAM network inh: inhibitors of the yeast RAM network, primary screen, dse1pr::URA3 reporter, 5-FOA selection. S. cerevisiae dse1pr::URA3 reporter, 5-FOA growth OD615, 2 d; analog-sensitive cbk1-as2 kinase mutant strain. inhibition, % at 50 µM. AID 868, 2007. actives 1.8% (n = 190,000);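 active = inhibition above a set limit, 3 SD over mean compound inhibition, cut at about 8.4% in these data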;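 also: inhibition rescues growth on 5-FOA so higher OD means more RAM inhibition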
# TNAP act hiacc: TNAP activators at high phosphate acceptor level, primary screen, biochemical, luminescence, uHTS | purified TNAP, CDP-star luminescence, 1 M DEA, 30 min; hits give high values; 0 = EDTA background, 1 = DMSO-only activity | 200,000 tested, under 10 active | AID 1136, 2008 | activation factor at 20 µM;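 active = activation factor at least 2 at 20 µM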
#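 Test system – human TNAP · Doses – 20 µM single point · Incubation – 30 min, room temperature · Signal – luminescent substrate turnover signal · Read-out basis – activation factor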
# Numbers stand for hits; - = inactive; . = not tested or not shown.
SMILES,Yeast lifespan up,TNAP inh noacc,Yeast growth inh,TNAP inh hiacc,RAM network inh,TNAP act hiacc
O=S(=O)(CCc1nc2ccccc2o1)c1ccc2ccccc2c1,-,-,-,-,-,-
CCN1C(=O)/C(=C/N(C(C)=O)c2ccccc2)N(c2ccccc2)C1=S,35,-,-,-,-,-
CC(Sc1nc(C(C)(C)C)cc(-c2ccccc2)c1C#N)C(=O)Nc1ccccc1 (stereo unspecified),-,-,-,-,9.2,-
Cc1cc(C)n2nc(C(F)(F)F)c(-c3ccccc3)c2n1,.,-,.,-,-,-
CCOc1ccc2nc(NCCCNS(=O)(=O)c3ccccc3)c(C#N)cc2c1,-,-,-,-,9.7,-
COC(=O)c1cc(=O)n(CCc2ccccc2F)c(=Nc2ccc(F)c(Cl)c2)s1,-,-,-,-,10.0,-
CC1=CC2CC1C1C(=O)N(c3ccc(S(=O)(=O)Nc4nc(C)cc(C)n4)cc3)C(=O)C21 (stereo unspecified),-,-,-,-,9.8,-
CC(=O)c1ccc(NC(=O)CCCN2C(=O)/C(=C/C(C)=C/c3ccccc3)SC2=S)cc1,-,-,-,-,10,-
COc1ccc(/C(C)=N/NC(=O)c2ccc(CSc3cccc4cccnc34)cc2)cc1OC,-,-,71,-,-,-
Oc1ccc(Br)cc1C=Nc1ccc2c3c(cccc13)CC2,-,-,-,-,10,-
S=C(Nc1ccc2cn[nH]c2c1)Nc1ccccc1Cl,37,-,-,-,-,-
CCn1c(-c2ccc(C)cc2)n[nH]c1=S,-,52,-,-,-,-
CC1(C)Cc2c(C#N)c(N3CCOCC3)nc(Cc3ccccc3)c2CO1,-,-,-,-,11.0,-
CC(C)(C)c1ccc(-c2nc(-c3ccncc3)no2)cc1,.,-,68.3,-,-,-
N/C(=N\N=C\c1ccc2c(c1)OCO2)SC1CC(=O)N(c2ccc(C(=O)O)cc2)C1=O (stereo unspecified),.,-,.,-,8.6,-
CN1CCS/C1=C/C=C1/SC(=S)N(Cc2ccccc2)C1=O,-,-,-,-,9.6,-
CSc1n[nH]c(NCc2cccs2)n1,-,55.7,-,-,-,-
O=C(NCc1ccccc1)c1ccccc1CO,-,-,-,-,-,-
CCCCn1c(-c2ccco2)nc2ccccc2c1=O,-,-,-,-,-,-
CO/N=C/C(=N\Nc1ccc(OC)cc1)C(=O)c1ccc(F)cc1,.,-,.,-,9.2,-
COC(=O)C(CCSC)NS(=O)(=O)c1ccc(Cl)cc1 (stereo unspecified),.,-,.,-,-,-
COc1cc2nc(C3CCC3)n(NC(=O)COc3ccccc3)c(=O)c2cc1OC,53,-,-,-,-,-
CCCCN(Cc1ccccc1)C(=O)C1CCN(S(=O)(=O)c2c(C)noc2C)CC1,-,-,-,-,-,-
COCCNC(=O)c1c[nH]c2ccc(OC)cc2c1=O,-,-,-,-,-,-
O=C(Nc1cccnc1)OC1CCCC1,.,-,.,-,-,-
SMILES,Yeast lifespan up,TNAP inh noacc,Yeast growth inh,TNAP inh hiacc,RAM network inh,TNAP act hiacc
CO/N=C\C(=N\Nc1ccc(OC)cc1)C(=O)c1ccccc1,-,-,-,-,-,-
CC(=O)C1=C(C)N(CC2CC2)C(=O)N[C@H]1c1ccc(Br)cc1,-,-,-,-,-,-
COc1ccc(NS(=O)(=O)c2cc(NC(=O)CNC(=O)c3ccc(C)s3)ccc2Cl)cc1,-,-,-,-,10,-
Cc1ccc(-c2cc(C(=O)O)n(-c3ccc(S(N)(=O)=O)cc3)n2)cc1,.,-,.,-,-,-
COc1ccc(C)cc1S(=O)(=O)N1CCN(c2cccc(C(F)(F)F)c2)CC1,-,-,-,-,11.3,-
N#C/C(C(N)=O)=c1/ccc2c(c1)N1C3=C(CCCC3)CC3CCCCC31N=2 (stereo unspecified),37,-,-,-,-,-
COc1ccc(CNC(=O)C2CCN(c3nc(OC)nc(OC)n3)CC2)cc1,90,-,-,-,-,-
CC(c1cccs1)N(Cc1ccco1)C(=O)Nc1ccc(Cl)c(Cl)c1 (stereo unspecified),-,-,-,-,11.2,-
CCC(C(=O)OCC(=O)Nc1ccc(SC(F)F)cc1)c1ccccc1 (stereo unspecified),-,-,-,-,8.4,-
O=C(Cn1c(-c2cscn2)nc2ccccc21)Nc1ccc2ccccc2c1,-,-,-,-,11,-
COc1cc2c(cc1OC)CN(CC(=O)NC(=O)NC1CCCCC1)CC2,.,-,.,-,-,-
N=c1c2c(-c3ccccc3)c(-c3ccccc3)n(Cc3ccco3)c2ncn1CCCN1CCOCC1,.,-,.,-,-,-
COc1ccccc1NS(=O)(=O)c1cccc(C(=O)OCc2nc3ccccc3s2)c1,-,-,-,-,8.4,-
COC(=O)c1nn(-c2cccc(C)c2)c2nnc(Cc3ccccc3)c(=O)n12,26,-,-,-,-,-
CCN(c1ccccc1)S(=O)(=O)c1ccc(Cl)c(C(=O)N(CC2CCCO2)C2CCS(=O)(=O)C2)c1 (stereo unspecified),.,-,.,-,-,-
CC(C)C(OC(=O)c1cccs1)C(=O)NCc1ccc2c(c1)OCO2 (stereo unspecified),.,-,.,-,-,-
CN(C)c1nc(/C=C(\C#N)C(N)=O)c(Cl)n1-c1ccc(F)cc1,.,-,.,-,-,-
CCCNC(=O)Cn1c(=O)/c(=C\c2ccc(-c3cccc([N+](=O)[O-])c3)o2)s/c1=C\C(=O)C(C)(C)C,-,-,-,-,9.4,-
Cc1noc(C)c1C(=O)OCC(=O)Nc1cc(Cl)ccc1Oc1ccccc1,-,-,-,-,11.4,-
Cc1ccc(CSCC(=O)NCc2ccco2)cc1,.,-,.,-,-,-
O=C(COc1c(Br)cc(Br)c2cccnc12)N1CCCCC1,.,-,.,-,-,-
CCOc1ccc(/C=C/C(=O)Nc2cccc(C(C)=O)c2)cc1,-,-,-,-,9.7,-
